# Test results reported in PMC10754386 (Acta physiologica (Oxford, England), 2022).
# Columns and labels:
# [1] = tested on: NCD-WT mice; test: Liver glycogen content in NCD-WT mice; format: in vivo, mouse
# [2] = tested on: CST-KO mice; test: Liver glycogen content in NCD-CST-KO mice; format: in vivo, mouse; details: fed state, insulin 30 min, Figure 4B
# [3] = tested on: mice; test: Plasma counterregulatory hormones; format: in vivo, mouse; details: NCD-WT mice; acute insulin for 30 minutes; n = 7; Figure 2B,C
# [4] = tested on: PI3-kinase; test: PI-3-kinase activity in anti-p85 immunoprecipitates of hepatocytes; format: cell-based, mouse; details: CST 100 nM for 1 hour, insulin 10 nM for 10 minutes, Figure 6E
# Summary of the method: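 Mouse hepatocytes were left untreated or exposed to CST (100 nM, 1 hr) or insulin (10 nM, 10 min), then lysed. Anti-p85 immunoprecipitates were washed and assayed with phosphatidylinositol substrate and γ-32P-ATP. Labelled lipids were extracted, mixed with reference lipids and separated by TLC (CHCl3–MeOH–H2O–NH4OH (25%), 45:35:8.5:1.5). PI3P was detected by autoradiography.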
# [5] = tested on: IR, IRS-1, mTOR, AKT; test: Immunoblotting of phosphorylation signals in primary hepatocytes; format: cell-based, mouse; details: cultured hepatocytes; immunoblot; n = 3; Figure 6A–D
# [6] = tested on: GSK-3β; test: Immunoblotting of GSK-3β in liver; format: in vivo, mouse; details: liver of fasted NCD-WT and DIO-WT mice; immunoblot; n = 4; Figure 9A,B
substance,measurement,setting,value
insulin,effect on liver glycogen level,"[1]; fasted NCD-WT mice, insulin 30 minutes, CST 2 μg/g body weight acute (1 hour) and chronic (10–15 days), Figure 1A,C,D",restored glycogen level
same,fold increase in hepatic glycogen content,"[1]; fasted lean mice, CST or insulin alone",> fivefold
same,effect on hepatic glycogen content,[2],failed to increase
same,effect on plasma noradrenaline and adrenaline levels,[3],raised plasma noradrenaline and adrenaline levels only in the fasted state
same,effect on PI3-kinase activity (PI3P formation),[4],stimulated PI3-kinase activity
same,effect on tyrosine phosphorylation of IR and IRS-1,[5],stimulated tyrosine phosphorylation
same,effect on GSK-3β Ser9 phosphorylation,[6],increased GSK-3β Ser9 phosphorylation
